Source: ChEMBL document CHEMBL5046221, “Identification of Pyrimidine-Based Lead Compounds for Understudied Kinases Implicated in Driving Neurodegeneration” (J Med Chem, 2022)

Tests used:
[1] = target: MAP/microtubule affinity-regulating kinase 3 (Homo sapiens, UniProt P27448); experiment: Displacement of tracer K9 from NLuc fused MARK3 (unknown origin) expressed in HEK293 cells by NanoBRET assay; type: cell-based
[2] = target: T1, BMP-2-inducible protein kinase (Homo sapiens, UniProt Q9NSY1); experiment: Residual activity of human BMP2K at 1 uM using peptide as substrate incubated for 120 mins in presence of [gamma-33P-ATP] by radiometric scintillation assay relative to control
[3] = target: Serine/threonine-protein kinase 17B (Homo sapiens, UniProt O94768); experiment: Inhibition of recombinant human DRAK2 using KKRPQRRYSNVF as substrate after 120 mins in presence of [gamma-33ATP] by scintillation counting based radiometry assay
Summary of the method: (§1)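 Eurofins radiometric enzymatic assay with ATP at Km for each kinase. IC50 was derived from a 9-point dose–response curve run in duplicate.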

[4] = target: T2, Serine/threonine-protein kinase 17A (Homo sapiens, UniProt Q9UEE5); experiment: Displacement of tracer K9 from NLuc fused DRAK1 (unknown origin) expressed in HEK293 cells by NanoBRET assay; type: cell-based
T2 sequence (Q9UEE5 whole entry): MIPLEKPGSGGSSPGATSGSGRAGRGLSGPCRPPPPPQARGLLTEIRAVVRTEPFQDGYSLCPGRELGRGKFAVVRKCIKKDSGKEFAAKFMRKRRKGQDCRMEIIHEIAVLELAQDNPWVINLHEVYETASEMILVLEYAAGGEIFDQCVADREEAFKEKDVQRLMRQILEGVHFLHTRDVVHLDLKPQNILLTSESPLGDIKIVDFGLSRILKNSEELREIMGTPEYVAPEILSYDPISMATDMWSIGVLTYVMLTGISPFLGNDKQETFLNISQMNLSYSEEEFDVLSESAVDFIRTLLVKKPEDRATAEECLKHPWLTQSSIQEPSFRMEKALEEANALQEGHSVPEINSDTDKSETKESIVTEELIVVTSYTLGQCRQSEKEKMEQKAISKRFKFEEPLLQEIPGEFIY

[5] = target: Serine/threonine-protein kinase SIK2 (Homo sapiens, UniProt Q9H0K1); experiment: Inhibition of recombinant human SIK2 (1 to 276 residues) using KKKVSRSGLYRSPSMPENLNRPR as substrate measured after 40 mins in presence of [gamma33P]ATP by radiometric scintillation counting method
Summary of the method: (§2)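 Eurofins radiometric kinase assay run at ATP equal to Km for each kinase. 9-point dose–response in duplicate gives the IC50.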

[6] = target: AP2-associated protein kinase 1 (Homo sapiens, UniProt Q2M2I8); experiment: Inhibition of human AAK1 using peptide as substrate incubated for 120 mins in presence of [gamma-33ATP] by scintillation counting based radiometry assay; summary of the method: as §2
[7] = target: Non-receptor tyrosine-protein kinase TYK2 (Homo sapiens, UniProt P29597); experiment: Inhibition of human TYK2 (875 to end residues) using GGMEDIYFEFMGGKKK as substrate measured after 40 mins in presence of [gamma33P]ATP by radiometric scintillation counting method; summary of the method: as §1
[8] = target: T2, Serine/threonine-protein kinase 17A; experiment: Inhibition of recombinant human DRAK1 using KKLNRTLSFAEPG as substrate after 40 mins in presence of [gamma-33ATP] by scintillation counting based radiometry assay; summary of the method: as §2
[9] = target: MAP kinase-interacting serine/threonine-protein kinase 2 (Homo sapiens, UniProt Q9HBH9); experiment: Inhibition of full length recombinant human MKNK2 using myelin basic protein as substrate incubated for 40 mins in presence of [gamma-33P-ATP] by radiometric scintillation assay; summary of the method: as §2
[10] = Effective permeability in PBS at 7.4 incubated for 5 hrs by PAMPA analysis; type: ADME; conditions: pH 7.4, 5 h
Summary of the method: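 PAMPA: DMSO stocks were diluted in PBS pH 7.4 and placed in the donor compartment, with PBS pH 7.4 in the acceptor, for 5 h. Both compartments were quantified by CLND against a calibration curve, with background nitrogen correction. Effective permeability was calculated from donor and acceptor concentrations using measured rather than assumed solubility.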

[11] = Kinetic solubility of compound in PBS at pH 7.4 incubated for 24 hrs by chemiluminscent nitrogen detection method; type: physicochemical; conditions: buffer, pH 7.4, 24 h
Summary of the method: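 Filtrates were quantified by total chemiluminescent nitrogen determination against a calibration curve, with correction for background nitrogen from DMSO and medium.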

[12] = target: T3, Serine/threonine-protein kinase TBK1 (Homo sapiens, UniProt Q9UHD2); experiment: Displacement of tracer K5 from NLuc fused TBK1 (unknown origin) expressed in HEK293 cells by NanoBRET assay; type: cell-based
T3 sequence (Q9UHD2 whole entry): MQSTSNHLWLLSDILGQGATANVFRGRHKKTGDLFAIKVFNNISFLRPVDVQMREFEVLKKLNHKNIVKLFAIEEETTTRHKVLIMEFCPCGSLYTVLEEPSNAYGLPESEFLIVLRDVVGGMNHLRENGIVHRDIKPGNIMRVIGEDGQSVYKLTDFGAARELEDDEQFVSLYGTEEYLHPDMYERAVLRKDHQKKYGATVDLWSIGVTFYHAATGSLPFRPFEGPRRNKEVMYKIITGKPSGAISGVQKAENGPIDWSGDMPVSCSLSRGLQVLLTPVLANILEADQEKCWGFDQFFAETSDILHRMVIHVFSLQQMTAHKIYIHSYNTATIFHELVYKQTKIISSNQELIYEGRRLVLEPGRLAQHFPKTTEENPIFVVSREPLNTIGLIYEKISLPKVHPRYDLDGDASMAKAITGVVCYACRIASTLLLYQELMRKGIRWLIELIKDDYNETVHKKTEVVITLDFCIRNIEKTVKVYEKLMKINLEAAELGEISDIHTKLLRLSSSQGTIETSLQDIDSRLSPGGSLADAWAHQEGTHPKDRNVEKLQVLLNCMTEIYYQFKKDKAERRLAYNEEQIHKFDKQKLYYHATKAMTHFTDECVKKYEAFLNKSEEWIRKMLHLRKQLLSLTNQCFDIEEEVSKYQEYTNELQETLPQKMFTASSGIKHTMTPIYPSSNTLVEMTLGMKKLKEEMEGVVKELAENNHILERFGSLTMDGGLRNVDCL
Summary of the method: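 HEK293 cells grown in DMEM with 10% FBS at 37 °C, 5% CO2. NanoBRET assay run in dose–response per manufacturer's protocol with tracer K-5 at 0.5 μM. SEM calculated for assays run more than once.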

[13] = target: T4, MAP/microtubule affinity-regulating kinase 4 (Homo sapiens, UniProt Q96L34); experiment: Displacement of tracer K5 from NLuc fused MARK4 (unknown origin) expressed in HEK293 cells by NanoBRET assay; type: cell-based
T4 sequence (Q96L34 whole entry): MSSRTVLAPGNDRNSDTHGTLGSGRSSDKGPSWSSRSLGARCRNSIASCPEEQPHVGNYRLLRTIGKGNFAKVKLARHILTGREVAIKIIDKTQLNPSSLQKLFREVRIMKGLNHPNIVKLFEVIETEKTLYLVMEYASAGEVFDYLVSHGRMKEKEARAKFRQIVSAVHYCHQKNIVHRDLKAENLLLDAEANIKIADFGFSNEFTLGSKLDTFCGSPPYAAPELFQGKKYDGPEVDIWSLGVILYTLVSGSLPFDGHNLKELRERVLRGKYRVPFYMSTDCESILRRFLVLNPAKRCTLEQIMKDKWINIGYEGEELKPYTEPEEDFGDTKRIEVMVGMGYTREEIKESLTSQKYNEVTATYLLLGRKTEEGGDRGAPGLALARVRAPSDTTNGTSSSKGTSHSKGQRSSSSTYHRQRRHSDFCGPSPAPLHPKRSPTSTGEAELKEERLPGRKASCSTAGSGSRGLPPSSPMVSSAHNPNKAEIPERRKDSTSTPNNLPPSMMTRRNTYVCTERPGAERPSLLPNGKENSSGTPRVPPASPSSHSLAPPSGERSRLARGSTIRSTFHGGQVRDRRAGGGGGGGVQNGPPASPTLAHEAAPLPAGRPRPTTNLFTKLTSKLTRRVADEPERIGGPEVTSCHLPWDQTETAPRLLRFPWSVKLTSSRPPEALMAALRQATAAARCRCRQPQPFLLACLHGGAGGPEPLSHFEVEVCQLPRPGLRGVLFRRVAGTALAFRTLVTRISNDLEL

[14] = target: T1, BMP-2-inducible protein kinase; experiment: Inhibition of 1recombinant human BMP2K using myelin basic protein as substrate incubated for 120 mins in presence of [gamma-33P-ATP] by radiometric scintillation assay
[15] = target: Tyrosine-protein kinase JAK2 (Homo sapiens) (UniProt O60674); experiment: Inhibition of recombinant human JAK2 (808 to end residues) using KTFCGTPEYLAPEVRREPRILSEEEQEMFRDFDYIADWC as substrate at 1 uM incubated for 40 mins in presence of [gamma-33P-ATP] by radiometric scintillation assay relative to control
Summary of the method: (§3)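 Eurofins radiometric kinase assay with ATP at Km for each kinase. Compound was tested at a single 1 μM concentration in duplicate, and the result is reported as percent of control.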

[16] = Inhibition of human TTBK1 (1 to 479 residues) using Casein as substrate measured after 40 mins in presence of [gamma33P]ATP by scintillation counting method; summary of the method: as §2
[17] = target: High affinity nerve growth factor receptor (Homo sapiens, UniProt P04629); experiment: Inhibition of human TrkA (440 to end residues) using KKKSPGEYVNIEFG as substrate measured after 40 mins in presence of [gamma33P]ATP by scintillation counting method; summary of the method: as §2
[18] = target: Aurora kinase B (Homo sapiens) (UniProt Q96GD4); experiment: Inhibition of full length recombinant human AURKB using AKRRRLSSLRA as substrate at 1 uM incubated for 40 mins in presence of [gamma-33P-ATP] by radiometric scintillation assay relative to control; summary of the method: as §3

T1 sequence (Q9NSY1 whole entry, looked up): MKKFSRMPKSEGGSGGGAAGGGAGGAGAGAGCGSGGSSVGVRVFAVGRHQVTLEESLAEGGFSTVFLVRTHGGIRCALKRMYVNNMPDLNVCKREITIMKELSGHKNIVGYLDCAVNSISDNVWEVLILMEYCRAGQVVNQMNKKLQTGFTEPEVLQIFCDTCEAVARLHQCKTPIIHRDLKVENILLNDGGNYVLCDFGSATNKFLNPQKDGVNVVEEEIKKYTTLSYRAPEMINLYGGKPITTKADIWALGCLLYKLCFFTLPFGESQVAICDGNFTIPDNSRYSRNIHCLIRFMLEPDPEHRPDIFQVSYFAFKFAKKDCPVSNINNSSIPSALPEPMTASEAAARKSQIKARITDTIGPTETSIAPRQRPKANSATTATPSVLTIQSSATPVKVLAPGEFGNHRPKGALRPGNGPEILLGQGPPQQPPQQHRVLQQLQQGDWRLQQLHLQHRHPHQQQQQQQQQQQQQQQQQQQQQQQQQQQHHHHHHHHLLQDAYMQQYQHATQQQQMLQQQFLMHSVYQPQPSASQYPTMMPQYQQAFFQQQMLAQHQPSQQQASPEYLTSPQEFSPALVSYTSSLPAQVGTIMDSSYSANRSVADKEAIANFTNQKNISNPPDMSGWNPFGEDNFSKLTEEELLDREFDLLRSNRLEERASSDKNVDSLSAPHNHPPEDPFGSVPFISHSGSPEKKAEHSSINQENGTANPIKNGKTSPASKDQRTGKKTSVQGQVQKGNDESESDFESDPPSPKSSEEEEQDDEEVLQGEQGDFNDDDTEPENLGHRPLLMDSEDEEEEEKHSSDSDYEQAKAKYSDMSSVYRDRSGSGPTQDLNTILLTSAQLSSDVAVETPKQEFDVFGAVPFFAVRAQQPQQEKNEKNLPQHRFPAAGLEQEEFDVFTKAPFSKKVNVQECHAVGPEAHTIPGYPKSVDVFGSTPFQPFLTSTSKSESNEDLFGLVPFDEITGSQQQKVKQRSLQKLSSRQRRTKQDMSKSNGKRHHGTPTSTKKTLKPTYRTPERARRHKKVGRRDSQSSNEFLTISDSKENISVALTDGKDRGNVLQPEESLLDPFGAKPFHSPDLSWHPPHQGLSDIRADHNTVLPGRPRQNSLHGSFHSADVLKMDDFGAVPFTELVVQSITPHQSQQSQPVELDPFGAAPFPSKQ
Chain of MAP/microtubule affinity-regulating kinase 3 (P27448 whole entry, the tested form may be a part): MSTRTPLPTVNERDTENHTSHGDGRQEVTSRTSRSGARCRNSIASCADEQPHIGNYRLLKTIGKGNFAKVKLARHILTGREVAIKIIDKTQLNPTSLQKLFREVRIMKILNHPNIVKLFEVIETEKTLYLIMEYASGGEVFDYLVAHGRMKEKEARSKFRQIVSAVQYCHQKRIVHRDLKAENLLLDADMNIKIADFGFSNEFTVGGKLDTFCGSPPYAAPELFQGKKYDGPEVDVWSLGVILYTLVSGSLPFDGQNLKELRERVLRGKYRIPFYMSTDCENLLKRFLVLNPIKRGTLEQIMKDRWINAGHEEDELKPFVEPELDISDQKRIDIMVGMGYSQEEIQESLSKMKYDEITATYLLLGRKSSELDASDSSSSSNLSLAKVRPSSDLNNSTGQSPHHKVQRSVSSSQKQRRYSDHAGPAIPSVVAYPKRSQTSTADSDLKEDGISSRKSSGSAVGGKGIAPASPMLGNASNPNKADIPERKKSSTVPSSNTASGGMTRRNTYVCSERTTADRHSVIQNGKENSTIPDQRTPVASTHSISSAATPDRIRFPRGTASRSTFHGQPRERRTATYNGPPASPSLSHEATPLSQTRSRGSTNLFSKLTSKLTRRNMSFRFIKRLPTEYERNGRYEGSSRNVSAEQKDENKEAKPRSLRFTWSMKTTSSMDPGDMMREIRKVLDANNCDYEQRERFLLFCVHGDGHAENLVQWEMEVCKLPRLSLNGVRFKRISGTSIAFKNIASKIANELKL
Chain of AP2-associated protein kinase 1 (Q2M2I8 whole entry): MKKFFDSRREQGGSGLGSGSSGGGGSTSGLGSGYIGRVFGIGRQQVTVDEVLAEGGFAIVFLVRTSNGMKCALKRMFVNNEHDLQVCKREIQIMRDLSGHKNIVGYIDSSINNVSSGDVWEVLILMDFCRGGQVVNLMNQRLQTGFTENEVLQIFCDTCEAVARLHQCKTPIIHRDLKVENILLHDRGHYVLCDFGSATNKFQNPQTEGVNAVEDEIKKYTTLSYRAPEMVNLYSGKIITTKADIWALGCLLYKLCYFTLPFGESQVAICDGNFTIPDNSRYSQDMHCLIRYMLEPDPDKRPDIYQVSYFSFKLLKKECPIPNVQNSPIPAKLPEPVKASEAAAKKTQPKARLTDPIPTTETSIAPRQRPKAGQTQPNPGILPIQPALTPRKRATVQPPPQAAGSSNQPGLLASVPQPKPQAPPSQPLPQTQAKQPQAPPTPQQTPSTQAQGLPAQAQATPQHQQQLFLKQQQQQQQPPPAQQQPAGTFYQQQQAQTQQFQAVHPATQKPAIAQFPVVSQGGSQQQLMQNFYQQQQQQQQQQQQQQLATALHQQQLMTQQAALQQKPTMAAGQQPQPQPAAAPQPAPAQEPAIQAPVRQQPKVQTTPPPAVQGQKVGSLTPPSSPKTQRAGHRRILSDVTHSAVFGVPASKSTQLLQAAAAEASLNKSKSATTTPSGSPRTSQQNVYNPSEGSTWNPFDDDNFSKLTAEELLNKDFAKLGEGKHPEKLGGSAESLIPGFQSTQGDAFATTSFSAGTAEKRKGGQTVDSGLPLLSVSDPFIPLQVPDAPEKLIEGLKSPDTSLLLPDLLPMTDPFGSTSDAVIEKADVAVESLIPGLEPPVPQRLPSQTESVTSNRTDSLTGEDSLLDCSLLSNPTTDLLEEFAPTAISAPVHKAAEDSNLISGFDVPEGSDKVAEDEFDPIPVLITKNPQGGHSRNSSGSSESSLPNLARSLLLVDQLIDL
Chain of MAP kinase-interacting serine/threonine-protein kinase 2 (Q9HBH9 whole entry): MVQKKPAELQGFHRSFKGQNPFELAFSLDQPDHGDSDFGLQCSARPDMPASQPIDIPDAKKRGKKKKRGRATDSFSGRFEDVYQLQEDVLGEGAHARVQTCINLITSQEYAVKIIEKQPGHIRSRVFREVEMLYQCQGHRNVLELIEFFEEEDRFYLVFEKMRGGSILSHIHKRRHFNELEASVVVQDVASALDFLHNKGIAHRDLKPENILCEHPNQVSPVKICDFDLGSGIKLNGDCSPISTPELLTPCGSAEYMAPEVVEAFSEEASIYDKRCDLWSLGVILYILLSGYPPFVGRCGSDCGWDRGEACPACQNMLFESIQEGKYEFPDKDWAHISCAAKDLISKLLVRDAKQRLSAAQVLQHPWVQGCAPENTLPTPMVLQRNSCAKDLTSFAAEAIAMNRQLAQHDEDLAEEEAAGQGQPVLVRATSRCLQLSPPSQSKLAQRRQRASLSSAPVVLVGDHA
Chain of Tyrosine-protein kinase JAK2 (Homo sapiens) (O60674 whole entry): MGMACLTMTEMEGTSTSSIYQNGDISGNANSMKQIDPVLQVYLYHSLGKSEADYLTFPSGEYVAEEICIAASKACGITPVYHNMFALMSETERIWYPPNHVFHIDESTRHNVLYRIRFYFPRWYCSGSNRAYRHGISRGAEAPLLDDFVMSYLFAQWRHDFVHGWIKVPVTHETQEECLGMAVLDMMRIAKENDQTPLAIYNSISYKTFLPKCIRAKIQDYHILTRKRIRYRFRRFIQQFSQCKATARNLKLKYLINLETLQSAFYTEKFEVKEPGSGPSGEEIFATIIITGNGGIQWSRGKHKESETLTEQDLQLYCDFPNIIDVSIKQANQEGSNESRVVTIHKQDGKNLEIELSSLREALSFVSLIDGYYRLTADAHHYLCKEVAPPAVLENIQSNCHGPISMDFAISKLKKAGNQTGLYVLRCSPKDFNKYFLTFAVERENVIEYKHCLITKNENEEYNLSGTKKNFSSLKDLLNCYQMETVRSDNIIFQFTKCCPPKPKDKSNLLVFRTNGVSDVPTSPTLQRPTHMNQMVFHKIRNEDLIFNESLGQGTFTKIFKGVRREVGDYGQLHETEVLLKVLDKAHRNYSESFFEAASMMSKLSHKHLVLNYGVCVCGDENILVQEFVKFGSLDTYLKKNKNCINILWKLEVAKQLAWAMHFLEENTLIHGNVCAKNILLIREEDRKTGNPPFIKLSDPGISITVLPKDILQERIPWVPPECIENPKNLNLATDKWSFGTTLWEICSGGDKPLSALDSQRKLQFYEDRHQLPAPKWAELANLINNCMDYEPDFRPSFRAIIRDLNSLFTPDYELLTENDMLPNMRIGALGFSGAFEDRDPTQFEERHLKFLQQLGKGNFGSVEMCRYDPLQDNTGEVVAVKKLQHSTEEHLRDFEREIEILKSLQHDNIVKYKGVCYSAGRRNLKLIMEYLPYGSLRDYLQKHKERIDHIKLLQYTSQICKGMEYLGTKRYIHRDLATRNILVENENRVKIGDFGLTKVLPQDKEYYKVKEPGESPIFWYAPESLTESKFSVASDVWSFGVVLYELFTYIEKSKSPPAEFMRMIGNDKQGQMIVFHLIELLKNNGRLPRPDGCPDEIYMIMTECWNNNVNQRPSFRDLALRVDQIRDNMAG
Chain of Serine/threonine-protein kinase 17B (O94768 whole entry): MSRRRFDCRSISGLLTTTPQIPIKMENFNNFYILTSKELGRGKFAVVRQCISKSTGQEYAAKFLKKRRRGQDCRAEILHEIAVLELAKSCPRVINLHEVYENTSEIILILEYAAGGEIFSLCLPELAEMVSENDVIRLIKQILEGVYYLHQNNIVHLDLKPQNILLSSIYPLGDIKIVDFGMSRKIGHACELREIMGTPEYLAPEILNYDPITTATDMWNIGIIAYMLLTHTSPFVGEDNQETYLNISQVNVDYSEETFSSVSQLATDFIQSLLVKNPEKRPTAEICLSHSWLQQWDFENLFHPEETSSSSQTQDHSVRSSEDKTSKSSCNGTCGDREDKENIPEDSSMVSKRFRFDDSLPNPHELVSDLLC

| SMILES | IC50 [1] | % control [2] | IC50 [3] | IC50 [4] | IC50 [5] | IC50 [6] | IC50 [7] | IC50 [8] | IC50 [9] | Peff [10] | Kinetic solubility [11] | IC50 [12] | IC50 [13] | IC50 [14] | % control [15] | IC50 [16] | IC50 [17] | % control [18] |
| --- | --- | --- | --- | --- | --- | --- | --- | --- | --- | --- | --- | --- | --- | --- | --- | --- | --- | --- |
| O=C(NCCCNc1ccnc(Nc2cccc(NC(=O)N3CCCC3)c2)n1)C1CCC1 | > 10000 nM | 56% | 161 nM | 2310 nM | 481 nM | 390 nM | 720 nM | 325 nM | 769 nM | 8.24 10^-8cm/s | 169 µM | > 10000 nM | > 10000 nM |  |  |  |  |  |
| NS(=O)(=O)c1ccc(CNc2nc(Nc3cccc(NC(=O)N4CCCC4)c3)ncc2C2CC2)cc1 | > 10000 nM |  |  | > 10000 nM |  |  |  |  |  | 2.6 10^-6 cm/s | 85.6 µM | > 10000 nM | > 10000 nM | 2920 nM | 107% | 128 nM | 477 nM | 61% |
